# Measured values as given in ChEMBL document CHEMBL4673378, “Investigating the effects of the core nitrogen atom configuration on the thermodynamic solubility of 6,5-bicyclic heterocycles” (Bioorg Med Chem Lett, 2021).
# Legend:
# Assay type in all cases: physicochemical
# [1] = Melting point of the compound using crystalline form of sample
# [2] = Ionization constant, pKa of the compound
# [3] = Lipophilicity, log D of the compound at pH 7.4 by chromatographic reverse phase method; conditions: reverse phase chromatography
# [4] = Thermodynamic solubility of compound in SLF at pH 6.9 using crystalline form of sample; conditions: read-out: Therm_solubility
# Procedure, shortened: (§1)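 Thermodynamic solubility was measured from solid in Simulated Lung Fluid, buffered at pH 6.9 and containing 0.75 mM lecithin plus bovine serum albumin, reported in μg/mL. Runs were at least duplicate unless otherwise footnoted. Amorphous or crystalline material was used, as the line states.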
# [5] = Kinetic solubility of the compound at pH 7.4 using crystalline form of sample; conditions: read-out: Kinetic_solubility
# Procedure, shortened: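 Solubility at pH 7.4 measured from a 10 mM DMSO stock (stock concentration) of crystalline material, reported in μg/mL. Runs were at least duplicate unless otherwise footnoted.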
# [6] = Thermodynamic solubility of compound in FaSSIF at pH 6.5 using crystalline form of sample; conditions: read-out: Therm_solubility
# Procedure, shortened: (§2)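 Thermodynamic solubility in Fasted State Simulated Intestinal Fluid, buffered at pH 6.5 and containing 0.75 mM lecithin, reported in μg/mL. Runs were at least duplicate unless otherwise footnoted. Solid form was amorphous or crystalline, as the line states.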
# [7] = Melting point of the compound using amorphous form of sample
# [8] = Thermodynamic solubility of compound in SLF at pH 6.9 using amorphous form of sample; conditions: read-out: Therm_solubility; procedure, shortened: as §1
# [9] = Thermodynamic solubility of compound in FaSSIF at pH 6.5 using amorphous form of sample; conditions: read-out: Therm_solubility; procedure, shortened: as §2
Compound,Tm [1],pKa [2],chromatographic logD [3],solubility thermodynamic [4],solubility kinetic [5],solubility thermodynamic [6],Tm [7],solubility thermodynamic [8],solubility thermodynamic [9]
COc1ccc(-c2c(C)nc3c(NCc4cccnc4)cc(C)cn23)cc1OC,85 °C,6.5,4.9,33 µg/mL,86 µg/mL,109 µg/mL,–,–,–
COc1ccc(-c2c(C)nn3c(NCC4CCOCC4)cc(C)nc23)cc1OC,157 °C,5.7,5.2,18 µg/mL,> 180 µg/mL,25 µg/mL,–,–,–
COc1ccc(-c2c(C)nc3c(NCC4CCOCC4)nc(C)cn23)cc1OC,–,5.6,5.2,–,99 µg/mL,–,93 °C,10 µg/mL,7 µg/mL
COc1ccc(-c2c(C)nn3c(NCc4ccc(N(C)C)cc4)cc(C)nc23)cc1OC,238 °C,5.4,3.7,1 µg/mL,79 µg/mL,15 µg/mL,–,–,–
COc1ccc(-c2c(C)nn3c(NCc4ccc(C(N)=O)cc4)nc(C)cc23)cc1OC,194 °C,3.8,4.8,< 6 µg/mL,19 µg/mL,5 µg/mL,–,–,–
COc1ccc(-c2c(C)nc3c(NCc4ccc(C(N)=O)cc4)nc(C)cn23)cc1OC,–,5,3.9,–,53 µg/mL,–,191 °C,9 µg/mL,32 µg/mL
COc1ccc(-c2c(C)nc3c(NCc4ccc(C(N)=O)cc4)cc(C)cn23)cc1OC,203 °C,6.6,4.3,2 µg/mL,29 µg/mL,6 µg/mL,–,–,–
COc1ccc(-c2c(C)nc3c(NCC4CCOCC4)cc(C)cn23)cc1OC,90 °C,6.7,6,29 µg/mL,64 µg/mL,233 µg/mL,–,–,–
COc1ccc(-c2c(C)nn3c(NCC4CCOCC4)nc(C)nc23)cc1OC,143 °C,3.1,5.1,18 µg/mL,> 165 µg/mL,29 µg/mL,–,–,–
COc1ccc(-c2c(C)nn3c(NCC4CCOCC4)nc(C)cc23)cc1OC,104 °C,4.4,6.4,3 µg/mL,44 µg/mL,13 µg/mL,–,–,–

# Next, values leading:
Tm [1],pKa [2],chromatographic logD [3],solubility thermodynamic [4],solubility kinetic [5],solubility thermodynamic [6],Tm [7],solubility thermodynamic [8],solubility thermodynamic [9],Compound
101 °C,2.8,5.5,6 µg/mL,35 µg/mL,31 µg/mL,–,–,–,COc1ccc(-c2c(C)nn3c(NCc4cccnc4)nc(C)cc23)cc1OC
149 °C,5.4,4.3,39 µg/mL,> 107 µg/mL,141 µg/mL,–,–,–,COc1ccc(-c2c(C)nn3c(NCc4cccnc4)cc(C)nc23)cc1OC
167 °C,2.9,3.9,10 µg/mL,19 µg/mL,32 µg/mL,–,–,–,COc1ccc(-c2c(C)nn3c(NCc4ccc(N(C)C)cc4)nc(C)nc23)cc1OC
–,5.3,4.5,–,67 µg/mL,–,128 °C,58 µg/mL,335 µg/mL,COc1ccc(-c2c(C)nc3c(NCc4cccnc4)nc(C)cn23)cc1OC
149 °C,2.5,4.5,36 µg/mL,> 150 µg/mL,36 µg/mL,–,–,–,COc1ccc(-c2c(C)nn3c(NCc4cccnc4)nc(C)nc23)cc1OC
